Source: PubChem
HTRA1 inhibitor – HTRA1 serine protease inhibitors, primary screen, biochemical, fluorescence polarization, HTS | Q92743 | recombinant HTRA1, FP-rhodamine activity-based probe | inhibition, % at 5.96 µM | hit rate 0.5% among 340,000 | AID 504803, 2011; in the data active = inhibition above about 36%;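 also: 0% = enzyme with DMSO and 100% = wells lacking enzyme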
pPAFAH FP inh – pPAFAH enzyme inhibitors, primary screen, biochemical, fluorescence polarization, human; recombinant pPAFAH, FP-rhodamine probe fluorescence polarization; inhibition, % at 3.39 µM; hit rate 1.5% among 330,000;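 active = inhibition above the mean inhibition across the screen plus 3 SD, cut at about 25% in these data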;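 also: inhibitors block binding of the rhodamine activity-based probe so polarization drops; 0% = enzyme with DMSO and 100% = wells lacking pPAFAH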
Target sequence (Q13093 whole entry, looked up): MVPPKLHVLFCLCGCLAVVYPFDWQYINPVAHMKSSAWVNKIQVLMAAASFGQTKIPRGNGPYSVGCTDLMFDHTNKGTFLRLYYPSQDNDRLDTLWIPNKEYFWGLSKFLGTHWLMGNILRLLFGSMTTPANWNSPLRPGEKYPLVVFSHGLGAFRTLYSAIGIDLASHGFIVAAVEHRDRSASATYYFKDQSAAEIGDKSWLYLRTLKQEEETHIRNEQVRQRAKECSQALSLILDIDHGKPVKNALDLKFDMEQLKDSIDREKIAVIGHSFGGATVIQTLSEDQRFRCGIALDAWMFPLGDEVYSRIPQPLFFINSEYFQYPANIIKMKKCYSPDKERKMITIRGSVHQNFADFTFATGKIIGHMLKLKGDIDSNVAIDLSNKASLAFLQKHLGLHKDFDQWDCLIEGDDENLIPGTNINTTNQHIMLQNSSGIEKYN
mABHD4 FP – ABHD4 inhibitors, primary screen, biochemical, fluorescence polarization, mouse; (Lyso)-N-acylphosphatidylethanolamine lipase (Mus musculus), Q8VD66; purified mABHD4, FP-Rh probe fluorescence polarization; inhibition, % at 8.92 µM; hit rate 0.54% among 370,000; AID 720543, 2013;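 active = inhibition exceeding the mean over every tested compound plus 3 SD, cut at about 30% in these data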;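 also: 0% = plate median of compound wells and 100% = S159A mutant with DMSO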
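Assay system: Wild-type mouse ABHD4 protein | Medium: HEPES pH 7.0 buffer, 150 mM NaCl, 0.01% Pluronic F-127 | Incubation: Enzyme–compound pre-incubation 45 min, then probe 60 min, both 25 °C | Technique: Fluorescence polarization with parallel and perpendicular emission, 525/598 nm | Evaluation: % inhibition of FP-Rh probe binding versus controls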
PAFAH1B3 inh – PAFAH1B3 enzyme inhibitors, primary screen, biochemical, fluorescence polarization, human; hit rate 0.28% among 340,000; recombinant PAFAH1B3, FP-rhodamine probe; Platelet-activating factor acetylhydrolase IB subunit alpha1 (Homo sapiens), Q15102; inhibition, % at 3.39 µM;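 active = inhibition above the screen-wide average of all tested compounds plus 3 SD, cut at about 25% in these data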;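 also: 0% = enzyme with DMSO only and 100% = wells lacking PAFAH1B3 protein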
PAFAH2 FP inh – PAFAH2 enzyme inhibitors, primary screen, biochemical, fluorescence polarization, human; Platelet-activating factor acetylhydrolase 2, cytoplasmic (Homo sapiens), Q99487; recombinant PAFAH2, FP-rhodamine activity probe; inhibition, % at 3.39 µM; hit rate 0.99% among 340,000;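 active = inhibition above the mean over all tested compounds plus 3 SD, cut at about 30% in these data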;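 also: inhibitors block probe labeling of enzyme so polarization drops; 0% = enzyme with DMSO and 100% = wells lacking PAFAH2 protein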
PAFAH1B2 FP inh – PAFAH1B2 enzyme inhibitors, primary screen, biochemical, fluorescence polarization, human. recombinant PAFAH1B2, FP-rhodamine activity probe. Platelet-activating factor acetylhydrolase IB subunit alpha2 (Homo sapiens), P68402. hit rate 1.2% among 340,000. inhibition, % at 3.39 µM;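 active = inhibition above the mean of all tested compounds plus 3 SD, cut at about 24% in these data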;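 also: 0% = enzyme with DMSO and 100% = wells lacking PAFAH1B2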
Target sequence (P68402 whole entry, looked up): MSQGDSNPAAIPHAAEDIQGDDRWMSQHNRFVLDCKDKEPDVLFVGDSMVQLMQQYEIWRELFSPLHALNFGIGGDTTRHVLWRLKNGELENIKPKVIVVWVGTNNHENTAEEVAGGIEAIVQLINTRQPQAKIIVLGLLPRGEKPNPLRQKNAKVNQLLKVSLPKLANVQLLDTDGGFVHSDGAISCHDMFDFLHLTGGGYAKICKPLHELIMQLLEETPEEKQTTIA
Numbers without * were called inactive; nt = not tested or not shown. Only some compounds are listed: those with a hit (about 2.8% of all), similar ones and a draw of the others.

SMILES	HTRA1 inhibitor	pPAFAH FP inh	mABHD4 FP	PAFAH1B3 inh	PAFAH2 FP inh	PAFAH1B2 FP inh
CC(NC(=O)c1cc(S(=O)(=O)N2CCOCC2)ccc1N1CCCC1)c1ccc(Cl)c(Cl)c1 (stereo not drawn)	-8	28*	7	4	10	-1
COc1ccc(N(CC(=O)NCCSc2ccc(C)cc2)S(=O)(=O)c2ccccc2)c(OC)c1	-27	8	1	6	-18	27*
O=C(Cn1ccccc1=O)NCc1ccc(F)cc1	0	33*	0	-8	-1	2
CC[C@]12c3[nH]c4cc(CCC(=O)N(C)C)ccc4c3CCN1C(=O)[C@@H](CC(=O)NC/C=C(\C)CCC=C(C)C)C[C@@H]2C(=O)N1CCN(C(=O)c2ccco2)CC1	-14	34*	nt	7	4	4
COC(=O)[C@]12C[C@H](CC(=O)NCc3cccc4ccccc34)C(=O)N(Cc3cccc4ccccc34)C1=C[C@H](C(C)C)O[C@@H]2C1CC1	nt	nt	-17	nt	nt	nt
Oc1cccc(/C=N/N2CCCCC2)c1O	17	15	20	14	1	6
COc1ccc(C2=CC3=C(Br)C(=O)C(C)(OC(=O)C4CCCC4)C(=O)C3=CO2)cc1 (stereo not drawn)	15	25*	nt	4	13	7
COC(=O)C1CN(C2CCCC2)CCS(=O)(=O)N1Cc1ccc(C(F)(F)F)cc1 (stereo not drawn)	nt	nt	-3	nt	nt	nt
O=C(CN(c1cccc(Br)c1)S(=O)(=O)c1ccccc1)N/N=C/c1cc([N+](=O)[O-])ccc1O	nt	25*	4	nt	nt	nt
O=[N+]([O-])c1cc(Cl)c(O)c2ncccc12	55*	nt	18	0	1	5
O=C(NCCN1CCOCC1)c1cccc(S(=O)(=O)Nc2ccc(Br)cc2)c1	-6	34*	-6	-3	5	1
N#C/C(=C(/O)CCl)c1nc2c(s1)CCc1ccccc1-2	13	21	32*	-2	30*	2
CC(C)Sc1oc(-c2ccco2)nc1S(=O)(=O)c1ccc(F)cc1	-12	26*	1	0	12	3
COc1ccc(NS(=O)(=O)c2ccc(NC(=O)C3CCCO3)cc2)cc1 (stereo not drawn)	-3	26*	-2	-1	-6	2
CCOc1ccc(NS(=O)(=O)c2ccc(N)cc2)cc1	2	18	3	12	17	7
CCCC1/C(=N/O)CC(c2ccccc2)NC1c1ccccc1 (stereo not drawn)	-9	27*	-12	2	-1	5
O=C1CCCCc2cc(O)c(O)cc21	12	nt	10	nt	nt	nt
CCOc1ccc(NS(=O)(=O)c2ccc(C(=O)NNC(=O)c3ccccc3O)cc2)cc1	22	26*	-1	1	-1	3
Nc1nonc1C(=O)NCCN=Cc1cc(Cc2ccccc2)cc(Br)c1O	13	33*	nt	6	3	10
Cc1cccc(C)c1-n1nnnc1C1(C)Cn2nccc2C(=O)N1Cc1ccc(F)cc1 (stereo not drawn)	nt	nt	-3	nt	nt	nt
COC(=O)[C@]12C[C@H](CC(=O)N3CCN(C(=O)C4CC4)CC3)C(=O)N(Cc3ccco3)C1=C[C@H](C(C)(C)C)O[C@@H]2C	nt	nt	-12	nt	nt	nt
COC(=O)C1CN(C(=O)OC(C)(C)C)C2=C1C(=O)CC(C)(C(=O)OC(C)(C)C)C2 (stereo not drawn)	nt	nt	3	nt	nt	nt
O=C(CSC(=S)N1CCCC1)Nc1cc2c(cc1Br)OCCO2	3	1	-2	10	6	-3
Cc1ccc(NS(=O)(=O)c2cccc(C(=O)N/N=C/c3ccc4c(c3)OCCO4)c2)c(C)c1	-69	32*	-86	-34	-60	-14
Cc1ccc2nc(-c3ccc(NS(=O)(=O)c4c(C)n(C)c(=O)n(C)c4=O)cc3)sc2c1	-26	4	-12	3	1	-2
SMILES	HTRA1 inhibitor	pPAFAH FP inh	mABHD4 FP	PAFAH1B3 inh	PAFAH2 FP inh	PAFAH1B2 FP inh
COc1cc(C(=O)Nc2ccc(F)cc2Cl)ccc1OCC(=O)N1CCOCC1	0	2	-1	12	-2	1
CC(C)N1CCc2c(-c3nc4ccccc4s3)csc2C1	nt	nt	2	nt	nt	nt
N#Cc1nc(COc2ccc(Cl)cc2)oc1NCc1ccc2c(c1)OCO2	-43	2	-36	3	-4	29*
Cc1cc(-c2n[nH]c(=S)n2N=Cc2ccc(OCc3ccccc3)cc2)n[nH]1	nt	nt	5	nt	nt	nt
COc1cc(CCC(=O)OCC(=O)NC2CCCC(C)C2C)cc(OC)c1OC (stereo not drawn)	5	7	3	6	4	-1
O=C(O)c1ccc(-n2nc(-c3ccccc3O)nc2-c2ccccc2O)cc1	nt	nt	-5	nt	nt	nt
CCN(CC)CCCNC(=O)C1(N[C@@H](Cc2c[nH]c3ccccc23)C(=O)NCC(OC)OC)CCCCC1	nt	nt	0	nt	nt	nt
Cc1ccc(/C=C2\SC(N3CCCC3)=NC2=O)cc1	nt	2	0	nt	nt	nt
Cc1cc(/C=C2\SC(=S)N(Cc3ccco3)C2=O)c(C)n1-c1cccnc1	-5	nt	-12	5	6	7
O=S(=O)(c1ccc(Br)cc1)N1CCC2(CC1)OCCO2	-1	-2	-1	7	8	27*
CCCCCCCCN1C(=O)[C@@H](CC(=O)NCC23CC4CC(CC(C4)C2)C3)C[C@@]2(C(=O)OC)C1=C[C@H](C(C)C)O[C@@H]2C1CC1	nt	nt	3	nt	nt	nt
N#CCC[C@H]1CC[C@]2(CCCN(C(=O)c3ccco3)C2)O1	nt	nt	-2	nt	nt	nt
Cc1ccc(C)c(NC(=O)COC(=O)c2cccc(S(=O)(=O)N3CCCC3)c2)c1	4	nt	3	nt	nt	nt
CCOc1ccc(NS(=O)(=O)c2ccc(SC)cc2)cc1	-22	34*	-6	4	-6	-1
CCCCN(C(=O)c1c(C)[nH]c(C(=O)OCC)c1C)c1ccccc1	-7	2	4	-3	9	28*
CCC(C)Nc1nc(-c2ccc3c(c2)NC(=O)CO3)cs1 (stereo not drawn)	6	25*	-15	1	3	0
O=C(O)c1cnn(-c2nc(-c3ccc(Br)cc3)cs2)c1C(F)(F)F	-13	10	-20	13	2	40*
O=C(O)c1ccc(NS(=O)(=O)c2cccc(S(=O)(=O)c3ccc(Cl)c(Cl)c3)c2)cc1	-9	11	nt	-2	73*	9
NC(=O)C1CC(=O)N(c2ccc(OCc3ccc(Cl)cc3)cc2)C1 (stereo not drawn)	5	9	-1	4	-6	28*
